Here are results for 95 compounds from ChEMBL document CHEMBL4513216, “Probing the Open Global Health Chemical Diversity Library for Multistage-Active Starting Points for Next-Generation Antimalarials” (ACS Infect Dis, 2020).

The data set is described as follows: Toxicity liver stage against HepG2, at 10uM. In kind it is cell-based. More on the design: test concentration 10 uM, cell line HepG2-A16-CD81EGFP. The conditions noted are these: human, HepG2-A16-CD81EGFP cells; read-out: INHIBITION
In a few lines:
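Uninfected HepG2-A16-CD81EGFP cells, 3 × 10^3 per well, 1536-well, plated on prespotted compound at 10 μM final, parasite-free screening media added to match infected plates; puromycin 10 μM positive, DMSO 0.5% negative; run in parallel with 48 h PbLuc assay at 37 °C, 5% CO2; viability by CellTiter-Glo luminescence, normalized to controls.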
With `CC(C)CCN1CC[C@H](c2nnc(Cc3c[nH]c4ccccc34)o2)C1`, the cytotoxicity at 10 µM worked out at 0.167%.
The value for `O=C(NC1CCS(=O)(=O)C1)c1cn(C2CC2)c(=O)c2ccccc12` (stereo not given) was -5.65%; that for `Cc1ccncc1NC(=O)C1CSc2ncc(C)c(=O)n2C1` (stereo not given) was -6.53%; that for `CCNC(=O)N1CCC2(CC1)CCn1c(C3CC3)cnc12` was 1.89%.
In the case of `Cn1cccc1C(=O)N1CC[C@H]2[C@@H]1CCC(=O)N2c1ccccc1` it was -6.53%.
For the compound `c1ccc(CN2CCOC3(CCCN(c4nccs4)C3)C2)cc1` (stereo not given), the cytotoxicity at 10 µM is 13.7%.
On to `Cn1ncc2c1C(COCC1CC1)CN(Cc1cccnc1)C2` (stereo not given), for which the cytotoxicity at 10 µM was determined as 11.4%.
On to `c1cncc(OCC2CN(Cc3ccco3)Cc3nccn3C2)c1` (stereo not given), for which the cytotoxicity at 10 µM is -20.4%.
Turning to `CCOC(=O)Cn1ccc(NC(=O)Cc2ccccc2F)n1`, the cytotoxicity at 10 µM worked out at 3.33%.
In the case of `O=C(COCc1nc(-c2ccncc2)no1)N1CCCCCC1` it was -8.83%; in that of `Cc1nc(NCc2nonc2C)cc(C(C)Cn2nc(C)c(C)c2C)n1` (stereo not given), 7.03%.
As to `CCOc1ccc(CN2CCC(c3nc(C)cc(C)n3)C2)cc1CO` (stereo not given), the cytotoxicity at 10 µM worked out at 2.75%.
`CCn1cc(CN2CCN(CC(O)c3cc(C)ccc3C)CC2)c(C)n1` (stereo not given): the cytotoxicity at 10 µM is 3.41%.
As to `Cc1nccc(C2CN(Cc3cc[nH]n3)CCO2)n1` (stereo not given), the cytotoxicity at 10 µM was -6.92%.
Regarding `Cc1ccc(S(=O)(=O)Nc2ccc(N3CCSCC3)c(C(=O)O)c2)s1`, the cytotoxicity at 10 µM came out at 3.54%.
The value for `Cc1ccccc1-n1nccc1NC(=O)CCOC(C)C` was 0%; that for `Cc1ncc(S(=O)(=O)Nc2ccnn2C2CCCCC2)[nH]1` was -6.82%.
In the case of `O=C(CSCc1ccccn1)NCC1CCN(C2CC2)C1` (stereo not given), the cytotoxicity at 10 µM is -14.8%.
As to `NC(=O)CCN(CC(=O)NCc1ccccn1)c1ccc(F)cc1`, the cytotoxicity at 10 µM turned out to be 7.98%.
`CC(=O)Nc1ccc(CNCC(O)c2ccc(C)cc2)cc1` (stereo not given): the cytotoxicity at 10 µM is -0.684%.
Regarding `Cc1cnc(C(=O)N2CCOCC2c2ccccc2)cn1` (stereo not given), the cytotoxicity at 10 µM is -8.31%.
The value for `CCCN1CCC(N(C)CCC(=O)Nc2ccccc2SC)CC1` was 15.5%.
With `Cc1csc(CNC(=O)NCC(C)Cn2nc(C)cc2C)n1` (stereo not given), the cytotoxicity at 10 µM is 3.26%.
As to `OC(CNCCn1cccn1)COc1ccc2ccccc2c1` (stereo not given), the cytotoxicity at 10 µM is -26.4%.
In the case of `O=C(c1sccc1C1CC1)N1CCN(c2cnccn2)CC1`, the cytotoxicity at 10 µM is -2.92%.
The value for `CSC(C)(C)CNC(=O)NC1CCN(CC2CC2)C1` (stereo not given) was 0.811%; that for `COCc1ccc(C(=O)N(CCC#N)Cc2ccccn2)cc1` was 14%; that for `Cc1noc(Cl)c1CC(=O)NCC(C)(O)c1ccc(F)cc1F` (stereo not given) was -0.837%.
In the case of `Cc1nn(CCC#N)c(C)c1CCC(=O)N(C(C)C)C1CC1` it was -2.72%.
The value for `COCCCn1ccc(NC(=O)NCCCn2ccnc2)n1` was -3.04%; that for `Cc1ccc(CNC(=O)c2c[nH]nc2NC(=O)COCC2CC2)cc1` was 3.58%.
Turning to `COc1cccc(SCC(=O)N2CCC(N3CCCC3=O)CC2)c1`, the cytotoxicity at 10 µM is -9.41%.
In the case of `CS(=O)(=O)c1nnc(NC(=O)CCc2cc(F)ccc2F)[nH]1` it was -16.6%; in that of `Cc1cc(=O)c(C(=O)N2CCN(C)c3ccccc3C2)c[nH]1`, 3.53%.
As for `CCC(C)(N)c1nc(=O)c(C)c(C)[nH]1` (stereo not given), the cytotoxicity at 10 µM is -1.82%.
For the compound `Cc1ccc2c(c1)OCCCC2NCc1nccn1CC(C)C` (stereo not given), the cytotoxicity at 10 µM was -0.77%.
The value for `O=C(c1ncncc1Cl)N1CCN(c2ccc(Cl)cc2)CC1` was -2.72%.
On to `NS(=O)(=O)CC1CCCN(C(=O)CCCC2CCCC2)C1` (stereo not given), for which the cytotoxicity at 10 µM was 15.8%.
The value for `CCn1c(CN(C)CC(F)(F)F)nc2c(F)cccc21` was -5.35%.
For `CSCCC(NC(=O)c1ccc2ccccc2n1)C(=O)NC1CC1` (stereo not given), the cytotoxicity at 10 µM was -7.03%.
In the case of `Cc1ccc(CNCC2CCCn3ccnc32)s1` (stereo not given) it was -15.1%.
As for `COCCN1C(=O)CC[C@@H]2[C@@H]1CCN2S(=O)(=O)C1CC1`, the cytotoxicity at 10 µM is -98.4%.
For `O=C(c1ccncn1)N1CCC[C@]2(C[C@@H](OCc3ccccn3)CO2)C1`, the cytotoxicity at 10 µM is -72.9%.
In the case of `O=C(c1cscn1)N1CC[C@H]2C[C@@H](c3ccncn3)O[C@@H]2C1` it was -76.6%; in that of `O=C(c1ccnnc1)N1C[C@H]2CCC[C@@]2(COCC2CCOCC2)C1`, -3.04%.
In the case of `CC(=O)c1ccc(N2CCCC(CO)(CCc3ccccc3)C2)nc1` (stereo not given) it was 1.2%; in that of `COc1ccc(-n2cccn2)c(CN2CCC3(CCCN(C)C3=O)C2)c1` (stereo not given), 10.2%; in that of `OC[C@@H]1CCCN1c1ccc(-c2nc(CCc3ccccc3)no2)cn1`, -0.134%.
The value for `Cc1cc(NCCc2nc(C)c[nH]2)nc(-c2ccccc2O)n1` was 1.5%.
In the case of `Cc1nccc(N[C@H]2CN(C(=O)CN3CCOCC3)C[C@@H]2C(C)C)n1`, the cytotoxicity at 10 µM was -7.92%.
Turning to `CCN(CC)CCCNc1nccc(-c2cn(C)nc2C)n1`, the cytotoxicity at 10 µM was -2.92%.
In the case of `CC(=O)N1CC2(CCN(c3ccc4ccccc4n3)CC2)CC1C(=O)O` (stereo not given) it was 5.33%; in that of `O=C(CCCn1cncn1)N1CCCC1c1nc(-c2ccccc2)no1` (stereo not given), 0.997%; in that of `COc1cccn(CC(=O)N(C)CCSC)c1=O`, 5.03%.
The value for `N[C@@H](Cc1c[nH]cn1)C(=O)N1CCC(Oc2ccc(Cl)cc2)CC1` was -2.13%; that for `CN(C)CC(=O)NC1CC(C)(C)Cc2nc(C(C)(C)C)ncc21` (stereo not given) was -13.4%; that for `O=C(CCN1CCCO1)N1CC[C@@H](CNC(=O)N2CCCC2)[C@H](O)C1` was 0.275%.
In the case of `CN(Cc1nc(Cc2cccc(C(F)(F)F)c2)no1)C1CCCCC1` it was 1.99%; in that of `Cc1ccc(Cl)c(NC(=O)c2cccc(CN3CC[C@H](O)C3)c2)c1`, -11.9%; in that of `OCC(O)CN(CCN1CCOCC1)Cc1ccco1` (stereo not given), -4.7%.
Take `Cc1ccc2nccc(C(=O)N3CCOC(CCN(C)C)C3)c2c1` (stereo not given): the cytotoxicity at 10 µM is 10.8%.
`CNc1ccnc(N2CCCC(C(=O)c3ccccn3)C2)n1` (stereo not given): the cytotoxicity at 10 µM was -12.1%.
For the compound `CCCS(=O)(=O)N1CCC2(CC1)CC(=O)N(CCCc1ccccc1)C2`, the cytotoxicity at 10 µM stood at 8.35%.
For `O=C1NCC(c2ccc(F)cc2)Cc2[nH]c(CCN3CCCC3)nc21` (stereo not given), the cytotoxicity at 10 µM was -0.65%.
`COc1ccc(F)cc1C(=O)C1CCCN(Cc2ccc(C)s2)C1` (stereo not given): the cytotoxicity at 10 µM was -1.84%.
In the case of `CCN1CC(C(=O)NCCn2cccc2)CC1=O` (stereo not given) it was -4.72%; in that of `CN(Cc1nccn1C)C1CCCN(CCCc2ccccc2)C1` (stereo not given), 1.17%.
On to `c1ccc(C(CC2CN(Cc3ncc[nH]3)CCO2)c2ccccc2)cc1` (stereo not given), for which the cytotoxicity at 10 µM was -0.73%.
The value for `c1ccc2c(c1)CC(n1ccnc1-c1cc3n(n1)CCNC3)CO2` (stereo not given) was 4.58%.
Consider `CN1CCCN(C(=O)c2csc3nc(-c4ccc(Cl)cc4)cn23)CC1`, for which the cytotoxicity at 10 µM stood at 2.14%.
The value for `CCc1[nH]c2ccc(CNC(=O)Cc3c(C)nc(N)nc3C)cc2c1C` was 2.02%; that for `CCc1cnc(N)nc1NCc1ccc(OC)c(OC)c1` was 3.48%.
In the case of `Cc1cc(CN2CCC(CNC(=O)c3nccc4ccccc34)C2)[nH]n1` (stereo not given) it was 14.1%.
As for `CCCc1c(C(=O)NC2CCCC2)nnn1-c1ccc(OC)cc1`, the cytotoxicity at 10 µM came to 5.65%.
With `Cc1cnn(CCNCc2csc(-c3ccc(C(N)=O)cc3)n2)c1`, the cytotoxicity at 10 µM is -7.75%.
In the case of `Cn1cc(C2CCCN2C(=O)COCCOc2ccccc2)cn1` (stereo not given) it was -16.3%.
For `Cc1cnn(CC2CN(c3nc4ccccc4o3)CCO2)c1` (stereo not given), the cytotoxicity at 10 µM is -16.5%.
In the case of `CCc1noc(C(C)N2CCC(N3CCCCC3)CC2)n1` (stereo not given) it was -4.8%.
In the case of `NC(=O)C1CCCN(c2ccc(CNC(=O)c3csnn3)cc2)C1` (stereo not given) it was -2.18%; in that of `Cc1ccc(-c2noc(CN3CCOC(Cn4cncn4)C3)n2)cc1` (stereo not given), -4.15%; in that of `CC(C)Cc1cc(C(=O)N2CCCC(n3cncn3)C2)[nH]n1` (stereo not given), -3.9%.
As for `Cc1cc(C(=O)N2CC[C@]3(C[C@@H](OCc4ccccn4)CO3)C2)c(C)o1`, the cytotoxicity at 10 µM is -78.7%.
In the case of `c1cnc(N2CCO[C@H]3[C@H](OCCN4CCCC4)CC[C@@H]32)nc1` it was -11.8%; in that of `Cc1cc(C(=O)N2CCc3ncc(CN4CCCC4)n3CC2)no1`, -108%; in that of `Cc1cc(CN2C[C@@H]3COC[C@]3(CNS(C)(=O)=O)C2)no1`, -71.2%.
In the case of `Cc1cccc(COC[C@@H]2CC[C@H]3[C@H](CCN3Cc3ccco3)O2)n1` it was -9.81%; in that of `Cn1cc(CN2C[C@H]3CCN(C(=O)c4cscn4)C[C@H]3C2)cn1`, 4.12%.
In the case of `O=C([C@H]1C[C@H]2OCC[C@H]2N(CCc2ccccc2)C1)N1CCCO1` it was -72.8%; in that of `Cc1ncsc1CN1Cc2cn(C)nc2C(COCC2CC2)C1` (stereo not given), -67.3%.
Turning to `Cc1occc1C(=O)N1CCOCC2(CCN(C3CCOCC3)C2)C1` (stereo not given), the cytotoxicity at 10 µM was 1.47%.
On to `c1cnc(N2CCCC3(CCN(CC4CC4)C3)C2)nc1` (stereo not given), for which the cytotoxicity at 10 µM is -76.9%.
Consider `COCCN1CCC2(CC1)CC(Nc1ccc(C)nn1)CO2` (stereo not given), for which the cytotoxicity at 10 µM was -0.818%.
`Fc1cnc(N2CCCC3(CCN(Cc4ccsc4)C3)C2)nc1` (stereo not given): the cytotoxicity at 10 µM is -2.83%.
The value for `CCN1CCC2(CC1)CC(NCc1ccncc1)c1ccccc1O2` (stereo not given) was 0.254%; that for `O=C(CN1C[C@@H]2CC[C@H]1CN(Cc1ccccn1)C2)Nc1ccccc1` was -5.92%.
